From PubChem
IDH1 mut inh = inhibitors of IDH1 R132H reductase, primary screen, biochemical, plate reader, single point | 70,000 tested, 0.18% active | diaphorase/resazurin fluorescence, 60 min | inhibition, % at 10 µM; in the data active = inhibition above about 34%;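 also: 0% = DMSO and 100% = no enzyme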
Pf Dd2 inh = P. falciparum Dd2 growth inhibitors, primary screen, SYBR Green fluorescence, single dose replicates; 72 h; stronger effect = lower value; activity change, % at 10 µM; 94,000 tested, 2.3% active; AID 1159554, 2015; in the data active = activity change below about -80%
GASC1 inh = inhibitors of GASC-1 (KDM4C) histone demethylase, primary screen, biochemical, single concentration HTS; 96,000 tested, 0.15% active; GST-KDM4C 2-372, H3K9me3 peptide, LANCE TR-FRET; AID 720574, 2013; Lysine-specific demethylase 4C (Homo sapiens), Q9H3R0; inhibition, % at 12.5 µM;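 active = mean replicate inhibition above about 25%, with at least 55% of replicates also reaching it, limit read from the data, passing the limit was not always enough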
Target sequence (Q9H3R0 2-372 limits assumed): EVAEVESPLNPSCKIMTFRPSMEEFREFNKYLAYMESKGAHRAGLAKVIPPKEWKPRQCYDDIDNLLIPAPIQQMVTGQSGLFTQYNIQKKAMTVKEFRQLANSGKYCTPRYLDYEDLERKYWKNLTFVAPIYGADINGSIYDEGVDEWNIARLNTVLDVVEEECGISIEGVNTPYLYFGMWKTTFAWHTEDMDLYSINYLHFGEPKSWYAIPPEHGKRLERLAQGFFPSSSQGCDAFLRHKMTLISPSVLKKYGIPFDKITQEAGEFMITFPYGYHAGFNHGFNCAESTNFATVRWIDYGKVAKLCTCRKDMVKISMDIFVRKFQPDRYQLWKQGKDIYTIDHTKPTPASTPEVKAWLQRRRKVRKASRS
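Test system – GST-tagged GASC-1 (JMJD2C) catalytic fragment, aa 2-372 · Medium – HEPES buffer, pH 7.5, plus ascorbate · Reagent – H3K9me3 peptide with Fe(II)/2OG · Compound – one test concentration per compound · Timing – 30 min reaction, 60 min detection, RT · Technique – TR-FRET with Eu antibody and ULight streptavidin, EDTA stop · Read-out basis – inhibition from TR-FRET ratio decrease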
* hit, by the source's call; / = no result given. Only a selection was taken, and hits are over-represented in it overall.

SMILES	IDH1 mut inh	Pf Dd2 inh	GASC1 inh
C[C@H](CO)N1C[C@H](C)[C@H](CN(C)S(=O)(=O)c2ccccc2)Oc2ccc(NC(=O)C3CC3)cc2CC1=O	1	-32	1
O=C(c1cccnc1)N1CC2(C1)[C@@H](c1ccccc1)[C@@H](CO)N2C(=O)CC1CC1	/	-87*	0
C[C@@H]1CN([C@@H](C)CO)C(=O)c2cc(NC(=O)c3ccncc3)ccc2O[C@@H](C)CCCCO[C@@H]1CN(C)Cc1ccc(C(F)(F)F)cc1	8	-14	1
C[C@@H]1CCCCO[C@@H](CN(C)Cc2ccc(C(F)(F)F)cc2)[C@@H](C)CN([C@H](C)CO)C(=O)c2cc(NC(=O)CCC(F)(F)F)ccc2O1	0	-31	-3
COc1cc(CN2CC3(CN(C(=O)Nc4c(C)noc4C)C3)c3c([nH]c4cc(OC)ccc34)[C@@H]2CO)cc(OC)c1	/	-85*	0
C[C@H]1CN([C@@H](C)CO)C(=O)c2cccc(NC(=O)CCCCCC(=O)Nc3ccccc3N)c2O[C@@H]1CN(C)Cc1ccc(Cl)c(Cl)c1	/	-92*	1
CO[C@@H]1CN(C)C(=O)c2ccc(NC(=O)Nc3ccccc3F)cc2OC[C@@H](C)N(Cc2ccccc2F)C[C@H]1C	0	-90*	0
C[C@@H]1CCCCO[C@H](CN(C)C(=O)Nc2ccc(C(F)(F)F)cc2)[C@H](C)CN([C@H](C)CO)C(=O)c2cc(NC(=O)c3ccccc3)ccc2O1	-1	-53	0
C[C@@H]1CN([C@H](C)CO)C(=O)c2ccccc2-c2ccccc2CO[C@@H]1CN(C)C(=O)Nc1cccc(Cl)c1Cl	/	-69	0
CCS(=O)(=O)N1CC2(C1)[C@@H](c1ccccc1)[C@@H](CO)N2Cc1ccc(F)cc1	/	-12	-1
C[C@@H]1CN([C@@H](C)CO)C(=O)c2cc(NC(=O)Cc3ccccc3)ccc2O[C@@H](C)CCCCO[C@H]1CN(C)C	0	/	-1
COc1cccc(C#Cc2cnc3c(c2)C(=O)N([C@@H](C)CO)C[C@@H](C)[C@H](CN(C)C(=O)C2CCOCC2)O3)c1	-8	-55	0
COC(=O)C[C@H]1CC[C@@H]2[C@@H](COc3ccc(NS(C)(=O)=O)cc3C(=O)N2C)O1	/	3	1
CCCNC(=O)N1[C@@H](C#N)[C@H](c2ccc(C#Cc3ccc(F)cc3)cc2)[C@@H]1CO	/	-30	-1
COCC(=O)N1[C@H](C#N)[C@H](c2ccccc2-c2ccccc2)[C@H]1CO	/	0	-1
COc1ccc(S(=O)(=O)N(C)C[C@H]2OCCCC[C@H](C)Oc3ccc(NC(=O)Cc4ccccc4)cc3C(=O)N([C@H](C)CO)C[C@H]2C)cc1	1	-84*	-3
C[C@@H]1CN([C@H](C)CO)C(=O)c2ccccc2-c2ccccc2CO[C@@H]1CN(C)S(=O)(=O)c1ccc(Cl)cc1	-5	-49	-2
C[C@H](C(=O)N(C)C[C@@H]1OCc2ccccc2-c2c(n(C)c3ccccc23)C(=O)N([C@@H](C)CO)C[C@@H]1C)c1ccccc1	/	-83*	0
COc1ccc(NC(=O)Nc2ccc3c(c2)C(=O)N([C@@H](C)CO)C[C@H](C)[C@@H](CN(C)Cc2ccc(Cl)c(Cl)c2)OCCCC[C@@H](C)O3)cc1	0	-87*	-1
C[C@H]1CCCCO[C@@H](CN(C)CC2CCCCC2)[C@@H](C)CN([C@@H](C)CO)C(=O)c2cc(NC(=O)Nc3ccc4c(c3)OCO4)ccc2O1	/	-81*	2
COc1ccc(CN2C[C@H](C)[C@@H](OC)CN(C)C(=O)c3ccc(NC(C)=O)cc3OC[C@@H]2C)cc1	0	-17	0
C[C@@H]1CCCCO[C@H](CN(C)C(=O)Nc2ccc(C(F)(F)F)cc2)[C@@H](C)CN([C@@H](C)CO)C(=O)c2cc(NC(=O)C3CCCCC3)ccc2O1	/	-85*	0
COc1ccc(S(=O)(=O)Nc2cccc3c2O[C@H](CN(C)C(=O)Nc2ccc(F)cc2)[C@H](C)CN([C@H](C)CO)C3=O)cc1	/	-24	-1
COc1cccc(C#Cc2cnc3c(c2)C(=O)N([C@H](C)CO)C[C@H](C)[C@H](CN(C)C(=O)C2CCCCC2)O3)c1	/	-86*	-5
O=C(CC1CC1)N1[C@H](CO)[C@H](c2ccccc2)C12CN(Cc1cc(F)ccc1F)C2	/	-71	0
SMILES	IDH1 mut inh	Pf Dd2 inh	GASC1 inh
C[C@@H]1CN([C@H](C)CO)C(=O)c2cc(NC(=O)C3CCCCC3)ccc2O[C@@H](C)CCCCO[C@H]1CN(C)C(=O)Nc1ccc(C(F)(F)F)cc1	/	-68	0
C[C@H](CO)N1C[C@H](C)[C@@H](CN(C)Cc2ccccc2)Oc2ccc(NC(=O)CCC(F)(F)F)cc2C1=O	2	18	0
N#Cc1c(C(F)(F)F)cc(-c2ccccc2)nc1SCC(=O)Nc1ccccc1C(F)(F)F	1	/	/
Cc1ccc(S(=O)(=O)N(C)C[C@H]2Oc3ccc(NC(=O)C4CCCCC4)cc3C(=O)N([C@@H](C)CO)C[C@@H]2C)cc1	0	-48	-1
COc1ccccc1CN1[C@H](CO)[C@@H](c2ccccc2)C12CN(C(C)=O)C2	/	-47	0
C[C@H]1CCCCO[C@@H](CN(C)C(=O)C2CCCCC2)[C@@H](C)CN([C@@H](C)CO)C(=O)c2cc(NC(=O)Nc3ccc(C(F)(F)F)cc3)ccc2O1	3	-89*	0
O=C(CSc1nnc(-c2ccccc2)n1-c1ccccc1)Nc1ccc(Br)c(Cl)c1	0	/	/
C[C@H](CO)N1C[C@H](C)[C@H](CN(C)CC2CCCCC2)Oc2ccc(NC(=O)Nc3ccc(C(F)(F)F)cc3)cc2C1=O	-2	-69	-3
C[C@@H]1CN([C@H](C)CO)C(=O)c2cccc(NS(C)(=O)=O)c2O[C@H]1CN(C)C(=O)NC1CCCCC1	1	-6	0
O=C(C[C@H]1C[C@H]2c3cc(NC(=O)c4cccnc4)ccc3O[C@H]2[C@H](CO)O1)NC1CCCC1	/	5	-1
C[C@H]1CN([C@@H](C)CO)C(=O)c2cccc(NC(=O)Nc3ccc(F)cc3)c2O[C@@H]1CN(C)S(=O)(=O)c1cccs1	-2	5	0
C[C@@H]1CN([C@H](C)CO)C(=O)c2cc(NC(=O)Nc3ccccc3)ccc2O[C@@H](C)CCCCO[C@@H]1CN(C)Cc1ccc2c(c1)OCO2	1	-84*	0
C[C@H](CO)N1C[C@H](C)[C@H](CN(C)S(=O)(=O)c2ccccc2)Oc2cc(C#Cc3ccncc3)ccc2S1(=O)=O	1	-80	-9
O=C(Nc1nccs1)[C@H]1[C@H](CO)[C@H]2Cn3c(ccc(-c4ccncc4)c3=O)[C@H]2N1CC1CCCC1	/	0	4
C[C@H]1CN([C@@H](C)CO)C(=O)Cc2cc(NC(=O)Nc3ccc(F)cc3)ccc2O[C@@H]1CN(C)Cc1ccc(C(=O)Nc2ccccc2N)cc1	0	-86*	-2
